Assay [1] has as its target T1, DNA topoisomerase 1 (Homo sapiens) (UniProt P11387).
T1 sequence (whole entry): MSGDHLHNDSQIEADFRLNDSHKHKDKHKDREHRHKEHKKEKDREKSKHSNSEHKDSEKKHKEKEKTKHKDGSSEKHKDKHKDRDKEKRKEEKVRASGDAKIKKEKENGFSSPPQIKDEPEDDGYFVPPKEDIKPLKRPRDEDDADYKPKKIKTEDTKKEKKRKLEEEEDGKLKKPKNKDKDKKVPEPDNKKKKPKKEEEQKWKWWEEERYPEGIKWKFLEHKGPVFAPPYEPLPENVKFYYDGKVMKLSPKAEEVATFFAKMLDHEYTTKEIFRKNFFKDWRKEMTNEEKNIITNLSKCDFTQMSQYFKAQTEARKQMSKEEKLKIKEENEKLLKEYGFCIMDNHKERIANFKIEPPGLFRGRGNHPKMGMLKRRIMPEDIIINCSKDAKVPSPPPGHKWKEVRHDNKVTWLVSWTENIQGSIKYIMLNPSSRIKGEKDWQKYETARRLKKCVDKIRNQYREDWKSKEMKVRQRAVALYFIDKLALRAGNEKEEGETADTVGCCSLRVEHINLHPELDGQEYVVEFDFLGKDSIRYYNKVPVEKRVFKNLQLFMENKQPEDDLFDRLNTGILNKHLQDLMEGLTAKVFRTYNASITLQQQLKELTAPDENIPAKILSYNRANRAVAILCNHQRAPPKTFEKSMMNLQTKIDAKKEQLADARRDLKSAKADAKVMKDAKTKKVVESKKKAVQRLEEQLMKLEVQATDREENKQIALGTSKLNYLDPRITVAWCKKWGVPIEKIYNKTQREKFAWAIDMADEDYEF
Briefly: Induction of human recombinant topoisomerase 1-mediated SV40 DNA cleavage at 1 to 50 uM after 30 mins by PAGE. The method, boiled down: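 Substrate was a gel-purified 751-bp BamHI-EcoRI SV40 DNA fragment, uniquely 3′-end labeled (20 000 cpm/sample). It was reacted with full-length human recombinant topo I and drug at 1, 10 and 50 µM in 10 mM Tris-HCl pH 7.6, 150 mM KCl, 5 mM MgCl2, 15 µg/mL BSA, 0.1 mM DTT, 30 min at 37 °C. Stopped with 0.5% SDS/0.3 mg/mL proteinase K, 45 min, 42 °C. Run on denaturing 8% polyacrylamide gel and quantified by phosphorimaging. Band intensity was compared with SN38 reference.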

In a further assay the test system is NCI-H460. The assay can be described thus: Antiproliferative activity against human NCI-H460 cells after short term exposure for 1 hr measured after 72 hrs in drug-free medium. The format is functional, cell-based. In short, it runs like this: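 NCI-H460 human NSCLC cells grown in RPMI 1640 with 10% FCS. IC50 is the concentration giving 50% decrease in cell growth relative to untreated control.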

The values that follow come from ChEMBL document CHEMBL1140911, “Semisynthesis, biological activity, and molecular modeling studies of C-ring-modified camptothecins” (J Med Chem, 2009).

Where a name gives a salt, the structure may show the parent alone. Activity calls are given as the source filed them. The rule behind the calls is not given here. A value given as a limit tells only on which side of the number the result lay.

With `CC[C@@]1(O)C(=O)OCC2=C1C=C1c3nc4ccccc4cc3C3NN=C2N13` (mixture of isomers), the result in assay [1] was Active. For the same compound, the IC50 – broadly, the concentration at which inhibition is half-maximal – in the assay on NCI-H460 was determined as 46.8 µM.

`CC[C@@]1(O)C(=O)OCc2c1cc1n(c2=O)[C@@H](N=[N+]=[N-])c2cc3ccccc3nc2-1` came in with an IC50 in the assay with NCI-H460 of 11.5 µM.

In the case of `CC[C@@]1(O)C(=O)OCc2c1cc1c3nc4ccccc4cc3c3nnc2n13`, the result in assay [1] was Active. Also, it took 10.6 µM to reach half-maximal inhibition in the assay on NCI-H460 (IC50).

Turning to `CC[C@@]1(O)C(=O)OCc2c1cc1n(c2=O)C(C)c2cc3ccccc3nc2-1` (mixture of isomers), the result in assay [1] was Active. In addition, the IC50 with NCI-H460 was determined as 5.9 µM.

In turn, `CC[C@@]1(O)C(=O)OCc2c1cc1n(c2=O)C(N=[N+]=[N-])(N=[N+]=[N-])c2cc3ccccc3nc2-1` (stereo not given in full) registered an IC50 in the assay on NCI-H460 of 9.3 µM.

`CC[C@@]1(O)C(=O)OCc2c1cc1n(c2=O)[C@@H](N(NC(=O)OCc2ccccc2)C(=O)OCc2ccccc2)c2cc3ccccc3nc2-1` had an IC50 in the assay on NCI-H460 of 85 µM.

The compound `CC[C@@]1(O)C(=O)OCc2c1cc1n(c2=O)Cc2cc3c(CN(C)C)c(O)ccc3nc2-1` [TOPOTECAN HYDROCHLORIDE] displayed an IC50 with NCI-H460 of 0.61 µM.

`CC[C@@]1(O)C(=O)OCc2c1cc1n(c2=O)[C@H](N(NC(=O)OCc2ccccc2)C(=O)OCc2ccccc2)c2cc3ccccc3nc2-1` registered an IC50 in the assay with NCI-H460 of 60 µM.

In the case of `CC[C@@]1(O)C(=O)OCc2c1cc1n(c2=O)[C@@H](N(NC(=O)OC(C)(C)C)C(=O)OC(C)(C)C)c2cc3ccccc3nc2-1`, the IC50 with NCI-H460 is over 173 µM.

With `CC[C@@]1(O)C(=O)OCc2c1cc1n(c2=O)[C@@H](F)c2cc3ccccc3nc2-1`, the outcome in assay [1] was Active. In the assay on NCI-H460, the midpoint of inhibition, the IC50, lay at 56 µM.

Regarding `CC[C@@]1(O)C(=O)OCc2c1cc1n(c2=O)[C@H](F)c2cc3ccccc3nc2-1`, the result in assay [1] was Active. In the assay on NCI-H460, the IC50 was determined as 56 µM.

For the compound `CC[C@@]1(O)C(=O)OCc2c1cc1n(c2=O)[C@H](N(NC(=O)OC(C)(C)C)C(=O)OC(C)(C)C)c2cc3ccccc3nc2-1`, the result in assay [1] was Active. The compound also yielded an IC50 in the assay on NCI-H460 of 77 µM.

`CC[C@@]1(O)C(=O)OCc2c1cc1n(c2=O)C(CCCO)c2cc3ccccc3nc2-1` (mixture of isomers) yielded an IC50 with NCI-H460 of 16 µM.

Consider `CC[C@@]1(O)C(=O)OCc2c1cc1n(c2=O)C(N)c2cc3ccccc3nc2-1` (stereo not given in full), for which the outcome in assay [1] was Active. The compound also gave an IC50 in the assay with NCI-H460 of 30 µM.

On to `CC[C@@]1(O)C(=O)OCc2c1cc1n(c2=O)[C@H](N=[N+]=[N-])c2cc3ccccc3nc2-1`, for which the outcome in assay [1] was Active. In the assay on NCI-H460, half-maximal inhibition (IC50) was put at 6.7 µM.

As for `CCc1c2c(nc3ccc(O)cc13)-c1cc3c(c(=O)n1C2)COC(=O)[C@]3(O)CC` [7-ETHYL-10-HYDROXYCAMPTOTHECIN], the outcome in assay [1] was Active. In addition, the IC50 with NCI-H460 was 0.13 µM.
